Calls of active or inactive are those of the source. The calls are words filed in the database; no cut-off is given here.
Assays:
K562 [1] = experiment: Induction of apoptosis in human K562 cells assessed as necrotic cells at 30 nM after 24 hrs by Annexin V-FITC/propidium iodide staining-based flow cytometric analysis (reference value: 0.1%); format: functional
HepG2 [2] = experiment: Anti-migratory activity against human HepG2 cells at 10 nM after 48 hrs by wound-healing assay relative to control; format: functional
Method in brief: (§1)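 HepG2 cells seeded at 2 × 10^5 cells/well in DMEM and grown 24 h. Monolayer scratched with a 10 μl pipette tip, then PBS-washed three times. Treated with DMSO or compound (10, 30, 100 nM) at 37 °C, 5% CO2, imaged by microscopy at 0–48 h. Migration distance measured; inhibition ratio calculated against DMSO control.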

K562 [3] = experiment: Induction of apoptosis in human K562 cells assessed as viable cells at 30 nM after 48 hrs by Annexin V-FITC/propidium iodide staining-based flow cytometric analysis (reference value: 95.8%); format: functional; settings: K562, 48 h, read-out: Activity
K562 [4] = experiment: Induction of apoptosis in human K562 cells assessed as early apoptotic cells at 30 nM after 6 hrs by Annexin V-FITC/propidium iodide staining-based flow cytometric analysis (reference value: 1.9%); format: functional
K562 [5] = experiment: Induction of apoptosis in human K562 cells assessed as early apoptotic cells at 30 nM after 12 hrs by Annexin V-FITC/propidium iodide staining-based flow cytometric analysis (reference value: 1.9%); format: functional
HepG2 [6] = experiment: Anti-migratory activity against human HepG2 cells after 24 hrs by DAPI staining-based transwell assay; format: functional, cell-based
Method in brief: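 HepG2 cells in serum-free DMEM, 2 × 10^5 cells/well, placed in upper compartment of polycarbonate filter inserts; lower chamber DMEM + 10% FBS. Compound or DMSO added after 30 min; 24 h at 37 °C, 5% CO2. Filters methanol-fixed and DAPI-stained, non-migrated cells swabbed off. Migrated cells on the lower side counted in three random fields.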

K562 [7] = experiment: Induction of apoptosis in human K562 cells assessed as viable cells at 300 nM after 6 hrs by Annexin V-FITC/propidium iodide staining-based flow cytometric analysis (reference value: 95.6%); format: functional; settings: K562, 6 h, read-out: Activity
K562 [8] = experiment: Induction of apoptosis in human K562 cells assessed as early apoptotic cells at 300 nM after 12 hrs by Annexin V-FITC/propidium iodide staining-based flow cytometric analysis (reference value: 2.2%); format: functional
K562 [9] = experiment: Induction of apoptosis in human K562 cells assessed as early apoptotic cells at 300 nM after 48 hrs by Annexin V-FITC/propidium iodide staining-based flow cytometric analysis (reference value: 2.2%); format: functional
K562 [10] = experiment: Induction of apoptosis in human K562 cells assessed as early apoptotic cells at 300 nM after 6 hrs by Annexin V-FITC/propidium iodide staining-based flow cytometric analysis (reference value: 2.2%); format: functional
K562 [11] = experiment: Induction of apoptosis in human K562 cells assessed as early apoptotic cells at 30 nM after 24 hrs by Annexin V-FITC/propidium iodide staining-based flow cytometric analysis (reference value: 1.9%); format: functional
K562 [12] = experiment: Induction of apoptosis in human K562 cells assessed as late apoptotic cells at 300 nM after 12 hrs by Annexin V-FITC/propidium iodide staining-based flow cytometric analysis (reference value: 2.1%); format: functional
K562 [13] = experiment: Induction of apoptosis in human K562 cells assessed as necrotic cells at 30 nM after 48 hrs by Annexin V-FITC/propidium iodide staining-based flow cytometric analysis (reference value: 0.1%); format: functional
K562 [14] = experiment: Induction of apoptosis in human K562 cells assessed as necrotic cells at 300 nM after 48 hrs by Annexin V-FITC/propidium iodide staining-based flow cytometric analysis (reference value: 0%); format: functional
K562 [15] = experiment: Induction of apoptosis in human K562 cells assessed as necrotic cells at 30 nM after 6 hrs by Annexin V-FITC/propidium iodide staining-based flow cytometric analysis (reference value: 0.1%); format: functional
K562 [16] = experiment: Induction of apoptosis in human K562 cells assessed as necrotic cells at 300 nM after 24 hrs by Annexin V-FITC/propidium iodide staining-based flow cytometric analysis (reference value: 0%); format: functional
K562 [17] = experiment: Induction of apoptosis in human K562 cells assessed as late apoptotic cells at 300 nM after 6 hrs by Annexin V-FITC/propidium iodide staining-based flow cytometric analysis (reference value: 2.1%); format: functional
K562 [18] = experiment: Induction of apoptosis in human K562 cells assessed as necrotic cells at 300 nM after 6 hrs by Annexin V-FITC/propidium iodide staining-based flow cytometric analysis (reference value: 0%); format: functional
K562 [19] = experiment: Induction of apoptosis in human K562 cells assessed as viable cells at 30 nM after 24 hrs by Annexin V-FITC/propidium iodide staining-based flow cytometric analysis (reference value: 95.8%); format: functional; settings: K562, 24 h, read-out: Activity
K562 [20] = experiment: Induction of morphological changes in human K562 cells assessed as elongation of cells at 30 nM after 6 hrs; format: functional, cell-based
Method in brief: (§2)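 K562 cells kept in RPMI-1640 with 10% FBS, 2.05 mM glutamine and penicillin/streptomycin at 37 °C, 5% CO2. Exposed to 30 nM drug alongside DMSO-treated controls. Cell morphology examined by microscopy.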

K562 [21] = experiment: Induction of morphological changes in human K562 cells assessed as cell blebbing at 30 nM after 24 hrs; format: functional, cell-based; method in brief: as §2
K562 [22] = experiment: Induction of apoptosis in human K562 cells assessed as necrotic cells at 30 nM after 12 hrs by Annexin V-FITC/propidium iodide staining-based flow cytometric analysis (reference value: 0.1%); format: functional
K562 [23] = experiment: Induction of apoptosis in human K562 cells assessed as necrotic cells at 300 nM after 12 hrs by Annexin V-FITC/propidium iodide staining-based flow cytometric analysis (reference value: 0%); format: functional
K562 [24] = experiment: Induction of apoptosis in human K562 cells assessed as viable cells at 300 nM after 48 hrs by Annexin V-FITC/propidium iodide staining-based flow cytometric analysis (reference value: 95.6%); format: functional; settings: K562, 48 h, read-out: Activity
K562 [25] = experiment: Induction of apoptosis in human K562 cells assessed as late apoptotic cells at 300 nM after 24 hrs by Annexin V-FITC/propidium iodide staining-based flow cytometric analysis (reference value: 2.1%); format: functional
K562 [26] = experiment: Induction of apoptosis in human K562 cells assessed as viable cells at 300 nM after 24 hrs by Annexin V-FITC/propidium iodide staining-based flow cytometric analysis (reference value: 95.6%); format: functional; settings: K562, 24 h, read-out: Activity
HepG2 [27] = experiment: Anti-migratory activity against human HepG2 cells at 100 nM after 48 hrs by wound-healing assay relative to control; format: functional; method in brief: as §1
K562 [28] = experiment: Induction of apoptosis in human K562 cells assessed as late apoptotic cells at 30 nM after 48 hrs by Annexin V-FITC/propidium iodide staining-based flow cytometric analysis (reference value: 2.2%); format: functional
HepG2 [29] = experiment: Anti-migratory activity against human HepG2 cells at 30 nM after 48 hrs by wound-healing assay relative to control; format: functional; method in brief: as §1

For `COc1ccc(CN2C(=O)C(=O)c3cc(-c4ccc(OC)cc4)ccc32)cc1`, which Activity (K562 [1]) is on record?
The Activity was 0.4%.

And the Activity (HepG2 [2])?
Its Activity is 11.9%.

And the viability at 0.03 µM (K562 [3])?
Its viability at 0.03 µM is 55.6%.

And the Activity (K562 [4])?
Its Activity is 2.1%.

And the Activity (K562 [5])?
The Activity was 3.1%.

What about the Activity (HepG2 [6]) of the same compound?
Its Activity is “Dose-dependent effect”.

What about the viability at 0.3 µM (K562 [7]) of the same compound?
The viability at 0.3 µM was 93.6%.

What about the Activity (K562 [8]) of the same compound?
The Activity was 5.7%.

What about the Activity (K562 [9]) of the same compound?
Its Activity is 85.2%.

What about the Activity (K562 [10]) of the same compound?
The Activity was 2.4%.

What about the Activity (K562 [11]) of the same compound?
Its Activity is 5.7%.

And the Activity (K562 [12])?
The Activity was 5.9%.

What about the Activity (K562 [13]) of the same compound?
The Activity was 1%.

What about the Activity (K562 [14]) of the same compound?
The Activity was 0%.

And the Activity (K562 [15])?
Its Activity is 0.1%.

And the Activity (K562 [16])?
The Activity was 0.2%.

And the Activity (K562 [17])?
Its Activity is 3.8%.

And the Activity (K562 [18])?
The Activity was 0.2%.

What about the viability at 0.03 µM (K562 [19]) of the same compound?
Its viability at 0.03 µM is 88.5%.

And the Activity (K562 [20])?
The Activity was “Active”.

What about the Activity (K562 [21]) of the same compound?
The Activity was “Active”.

What about the Activity (K562 [22]) of the same compound?
Its Activity is 0%.

What about the Activity (K562 [23]) of the same compound?
The Activity was 0.4%.

And the viability at 0.3 µM (K562 [24])?
The viability at 0.3 µM was 4.7%.

What about the Activity (K562 [25]) of the same compound?
The Activity was 4.7%.

What about the viability at 0.3 µM (K562 [26]) of the same compound?
The viability at 0.3 µM was 82.6%.

And the Activity (HepG2 [27])?
Its Activity is 47.9%.

What about the Activity (K562 [28]) of the same compound?
Its Activity is 21.1%.

And the Activity (HepG2 [29])?
The Activity was 26.9%.

Reference: ChEMBL document CHEMBL4270578, “Synthesis and cytotoxic studies of novel 5-phenylisatin derivatives and their anti-migration and anti-angiogenic evaluation” (Eur J Med Chem, 2018)
